Results of several laboratories.
Protocols differ between the studies behind these lines.
Target: Maternal embryonic leucine zipper kinase (MELK, Homo sapiens, UniProt Q14680)

Compound	assay	setting	quantity	result
CCCCC(=O)Nc1ccc(-c2ccc3ncn(CCC)c(=O)c3c2)cn1	binding, competition with immobilised ligand	0.5 µM	remaining binding	86%
C#Cc1cc(-c2cc(Nc3nc(N[C@@H](C)c4ccc(F)cn4)ncc3Cl)n[nH]2)ccc1C=O	enzyme activity, inhibitor	0.2 µM	inhibition	34.3%
CO[C@@H]1[C@H](N(C)C(=O)c2ccccc2)C[C@H]2O[C@]1(C)n1c3ccccc3c3c4c(c5c6ccccc6n2c5c31)C(=O)NC4	enzyme activity, inhibitor	1 µM	inhibition	60%
C1=C/COCc2cc(ccc2OCCN2CCCC2)Nc2nccc(n2)-c2cccc(c2)COC/1	binding	0.1 µM	remaining binding	84%
CN1CCN(C(=O)c2ccc(NC(=O)Nc3ccc(N(C)c4ccnc(Nc5ccc(CS(C)(=O)=O)cc5)n4)cc3)cc2)CC1	binding	1 µM	remaining binding	81%
CC#CC(=O)N1CCC[C@H]1c1nc(-c2ccc(C(=O)Nc3ccccn3)cc2)c2c(N)nccn12	enzyme activity, inhibitor	1 µM	inhibition	41%
COc1ccc2oc(-c3ccc4nc(N)oc4c3)c/c(=N\c3ccccc3NC(=O)CCN)c2c1	binding	1 µM	remaining binding	99%
C[C@H]1CC[C@H](n2c3cnccc3c3cnc(Nc4ccc5c(n4)CCN(C(=O)CO)C5)nc32)CC1	cell-free assay	1 µM	remaining signal	24%
